GSH bead fluor = compound fluorescence on glutathione beads, profiling panel, artefact control, biophysical, 488/530 nm, flow cytometry; GSH beads flow cytometry, compound fluorescence 488/530 nm; active compounds read high; fluorescence (KMESF) at 10 µM; 0.25% of 190,000 active; AID 1776, 2009; in the data active = fluorescence above about 89;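 also: glutathione beads carrying GST-tagged Bcl family fusion proteins plus one bare bead set; values are compound well signal with DMSO vehicle wells as background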
PMI act satM6P = human PMI activators, high substrate, primary screen, biochemical, fluorescence intensity, near-saturating mannose 6-phosphate; Mannose-6-phosphate isomerase (Homo sapiens), P34949; AID 1216, 2008; coupled PMI enzyme assay, resazurin fluorescence, 20 min; active compounds read high; 1 = untreated enzyme, 0 = substrate-free blank; 0.34% of 190,000 active; activation factor at 20 µM;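 active = activation factor of 2 or more at 20 µM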
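Material: human phosphomannose isomerase with PGI, G6PDH, diaphorase coupling enzymes / Reagent: Man-6-P substrate 1.0 mM / Dosing: single compound dose of 20 µM, 1% DMSO final / Incubation: enzyme reaction with compound 20 min at room temperature / Signal: resorufin fluorescence (Ex 544/Em 590 nm) from resazurin via diaphorase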
Diaphorase act = compounds boosting diaphorase resazurin reduction – biochemical, uHTS, resorufin fluorescence, counter-screen for diaphorase-coupled primary assays, primary screen. activation factor at 20 µM. Diaphorase/resazurin coupled assay, 16 min; active compounds read high; 1 = vehicle wells, 0 = NADH-free wells. 0.005% of 190,000 active;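 active = diaphorase activity raised at least twofold by the compound at 20 µM; inactive = activation factor below 2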
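Material: Purified diaphorase enzyme from Clostridium kluyveri | Buffer or medium: 50 mM HEPES pH 7.4 with 4.542 mM MgCl2, 0.005% Tween 20 | Times: 16 min enzyme reaction, ambient temperature | Signal: Red resorufin fluorescence at 544/590 nm excitation/emission | Measure: Increased resorufin signal from activators or reducing compounds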
Avidin bead fluor = green autofluorescence of compounds with avidin beads – biophysical, 488/530 nm, flow cytometry, artefact control, profiling panel. compound fluorescence 488/530 nm; active compounds read high. fluorescence (KMESF) at 10 µM. 0.38% of 220,000 active; in the data active = fluorescence above about 47
PMI activator = activators of human PMI, primary screen, biochemical, fluorescence intensity, near-Km mannose 6-phosphate | Mannose-6-phosphate isomerase (Homo sapiens), P34949 | purified human PMI, coupled resazurin fluorescence, 20 min; active compounds read high; 1 = vehicle control, 0 substrate-free wells | activation factor at 20 µM | 0.005% of 190,000 active;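 active = activation factor of 2 or more at 20 µM, relative to plate controls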
p47phox inh = p47phox/p22phox peptide binding inhibitors, primary screen, biochemical, uHTS, NADPH oxidase regulatory subunit; Neutrophil cytosol factor 1 (Homo sapiens), P14598; fluorescence polarization, 2 h; inhibition, % at 24.7 µM; 0.53% of 220,000 active;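 active = inhibition above about 30%, limit read from the data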;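 also: 0% = p47phox with labelled peptide and 100% = labelled peptide alone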
Target sequence (P14598 whole entry, looked up): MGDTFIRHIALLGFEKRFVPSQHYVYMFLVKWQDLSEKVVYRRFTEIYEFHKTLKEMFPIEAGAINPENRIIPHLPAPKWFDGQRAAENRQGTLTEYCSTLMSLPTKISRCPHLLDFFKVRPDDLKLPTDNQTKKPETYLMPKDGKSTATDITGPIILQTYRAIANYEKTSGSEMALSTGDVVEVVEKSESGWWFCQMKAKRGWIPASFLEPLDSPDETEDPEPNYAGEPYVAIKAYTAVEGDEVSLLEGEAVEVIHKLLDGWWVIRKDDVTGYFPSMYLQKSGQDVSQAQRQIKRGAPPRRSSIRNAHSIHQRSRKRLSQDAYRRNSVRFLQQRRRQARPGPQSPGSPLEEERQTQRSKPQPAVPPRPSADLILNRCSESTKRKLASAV
Starred values were filed as active, the others as inactive. Sampled rows, rich in hits. Any-hit rate of the full collection: about 1.4%.

For CCn1cc(CCC(=O)O)c(C)n1 the results were GSH bead fluor 15, PMI act satM6P 2.3*, Diaphorase act 1.1, Avidin bead fluor 24, PMI activator 1.9 and p47phox inh 0.
Cn1c(Cn2cnc([N+](=O)[O-])n2)nnc1SCC(=O)Nc1cccc(Cl)c1 was read as GSH bead fluor 12, PMI act satM6P 1, Diaphorase act 1, Avidin bead fluor 10, PMI activator 1 and p47phox inh -9.
Screening Cc1cccc(C)c1NC(=S)/N=C/N(C)C returned GSH bead fluor 18, PMI act satM6P 1, Diaphorase act 1, Avidin bead fluor 7, PMI activator 1 and p47phox inh 91*.
CCOCCCNCc1c(Cl)cccc1Cl was read as GSH bead fluor 18, PMI act satM6P 1, Diaphorase act 0.9, Avidin bead fluor 60*, PMI activator 1 and p47phox inh 4.
For CCSc1nc2ccccc2n1Cc1cccc([N+](=O)[O-])c1 the results were GSH bead fluor 35, PMI act satM6P 1, Diaphorase act 0.8, Avidin bead fluor 12, PMI activator 0.9 and p47phox inh -10.
For Cc1sc2nc(CN(C(=O)NC3CCCCC3)C3CCCC3)[nH]c(=O)c2c1C the results were GSH bead fluor 16, PMI act satM6P 1, Diaphorase act 1, Avidin bead fluor 56*, PMI activator 1 and p47phox inh -10.
`Cc1ccc(S(=O)(=O)/N=C2/C=C(Sc3ncn[nH]3)C(=O)c3ccccc32)cc1` gave GSH bead fluor 8, PMI act satM6P 0.1, Diaphorase act 0.6, Avidin bead fluor 6, PMI activator 0 and p47phox inh 53*.
Screening COc1ccc(N=Cc2sc(O)c3ccccc23)cc1 returned GSH bead fluor 44, PMI act satM6P 0.9, Diaphorase act 1, Avidin bead fluor 3, PMI activator 0.9 and p47phox inh -36.
Screening O=C(Nc1ccc2c(c1)OCCO2)C1CCCN1S(=O)(=O)c1ccc(Cl)cc1 (centres undefined) returned GSH bead fluor 261*, PMI act satM6P 0.9, Diaphorase act 1, Avidin bead fluor 7, PMI activator 0.9 and p47phox inh -10.
For Cc1cccc(OCC(=O)N(C)CCc2ccccn2)c1 the results were GSH bead fluor 22, PMI act satM6P 1.1, Diaphorase act 1, Avidin bead fluor 47*, PMI activator 1 and p47phox inh 0.
CCc1cc2c(N3CCCCC3)ncnc2s1 was read as GSH bead fluor 247*, PMI act satM6P 1, Diaphorase act 0.8, Avidin bead fluor 6, PMI activator 1 and p47phox inh -2.
Screening O=C(c1ccc(Cl)cc1)c1c[nH]c(C(=O)NNc2ccccc2)c1 returned GSH bead fluor 10, PMI act satM6P 2.1*, Diaphorase act 0.9, Avidin bead fluor 11, PMI activator 1.7 and p47phox inh 29.
`CC(NC(=O)c1cn(C)c2ccc(S(=O)(=O)N3CCCC3)cc2c1=O)c1ccc2c(c1)OCCO2` (centres undefined) gave GSH bead fluor 35, PMI act satM6P 1, Diaphorase act 0.8, Avidin bead fluor 13, PMI activator 0.9 and p47phox inh -20.
COc1ccc(C2NC(=S)N3C(c4ccc(OC)cc4)NC(=S)N23)cc1 (centres undefined) was read as GSH bead fluor 266*, PMI act satM6P 0.9, Diaphorase act 0.9, Avidin bead fluor 8, PMI activator 0.6 and p47phox inh -8.
Cc1c(NC(N)=O)c(=O)n(-c2ccccc2)n1C was read as GSH bead fluor 16, Avidin bead fluor 11 and p47phox inh 5.
Screening Nc1nc(CCOc2ccc(F)cc2)cs1 returned GSH bead fluor 21, PMI act satM6P 1, Diaphorase act 0.9, Avidin bead fluor 8, PMI activator 1 and p47phox inh 40*.
For O=C(CN1CCN(c2ncc(C(F)(F)F)cc2Cl)CC1)NC(=O)NCc1ccccc1 the results were GSH bead fluor 11, PMI act satM6P 1, Diaphorase act 0.8, Avidin bead fluor 21, PMI activator 1.1 and p47phox inh 3.
CC(C)c1ccc(S(=O)(=O)/N=C2/C=C(Sc3ncn[nH]3)C(=O)c3ccccc32)cc1 was read as GSH bead fluor 9, PMI act satM6P 0.2, Diaphorase act 0.8, Avidin bead fluor 6, PMI activator 0 and p47phox inh 50*.
For CCOC(=O)c1ccc(NC(=O)CSc2nnc(Cn3c(=O)sc4ccccc43)n2C)cc1 the results were GSH bead fluor 26, PMI act satM6P 0.9, Diaphorase act 0.9, Avidin bead fluor 89*, PMI activator 0.9 and p47phox inh active.
`CN(C(=O)c1ccco1)c1nc2c(s1)CCCC2` gave GSH bead fluor 9, PMI act satM6P 1.1, Diaphorase act 0.9, Avidin bead fluor 10, PMI activator 1.1 and p47phox inh -11.
`Cc1nc2ccccc2n1CCC(=O)O` gave GSH bead fluor 35, PMI act satM6P 1.1, Diaphorase act 1, Avidin bead fluor 5, PMI activator 1 and p47phox inh -2.
`COc1cccc(-c2cnc(NCc3cc(Cl)ccc3O)n2C)c1` gave GSH bead fluor 21, PMI act satM6P 0.9, Diaphorase act 0.8, Avidin bead fluor 55*, PMI activator 0.9 and p47phox inh -2.
`CCCC(=O)Nc1cc(-c2nn(C)c(=O)c3ccccc23)ccc1N1CCOCC1` gave GSH bead fluor 72, PMI act satM6P 1, Diaphorase act 0.9, Avidin bead fluor 6, PMI activator 0.9 and p47phox inh -18.
Cn1c(=O)cc(SCC(=O)NCCC2=CCCCC2)c2cc(Cl)ccc21 was read as GSH bead fluor 8, PMI act satM6P 1, Diaphorase act 1, Avidin bead fluor 3, PMI activator 1 and p47phox inh -14.
`CCC(=O)Nc1ccc(Cl)c(NC(=S)NC(=O)c2cc3ccccc3o2)c1` gave GSH bead fluor 12, PMI act satM6P 1.1, Diaphorase act 1.1, Avidin bead fluor 15, PMI activator 1 and p47phox inh -16.
`NC(=O)CSc1nnc(-c2ccc(S(=O)(=O)N3CCOCC3)cc2)n1Cc1ccccc1` gave GSH bead fluor 10, PMI act satM6P 1, Diaphorase act 1, Avidin bead fluor 21, PMI activator 1 and p47phox inh -7.
